# Measured values: ChEMBL document CHEMBL3616462, “Synthesis and antiviral activity of maleopimaric and quinopimaric acids' derivatives” (Bioorg Med Chem, 2015)
# Columns and labels:
# [1] = Antiviral activity against Influenza A virus (A/Brisbane/10/2007(H3N2)) infected in MDCK cells; format: functional, cell-based
# [2] = Selectivity index, ratio of CC50 for Adenovirus Chicago 65089 infected human A549 cells to EC50 for antiviral activity against Adenovirus Chicago 65089 infected in human A549 cells; format: toxicity, cell-based; conditions: A549 cells infected with Adenovirus Chicago 65089, read-out: Ratio CC50/EC50
# [3] = system: rhinovirus A2; assay: Antiviral activity against human rhinovirus 2 infected in MDCK cells; format: functional, organism-based; conditions: Rhinovirus A
# [4] = Selectivity index, ratio of CC50 for Influenza A virus (A/Viet Nam/1203/2004(H5N1)) infected MDCK cells to EC50 for antiviral activity against Influenza A virus (A/Viet Nam/1203/2004(H5N1)) infected in MDCK cells; format: toxicity, cell-based; conditions: dog; read-out: Ratio CC50/EC50
# [5] = Cytotoxicity against SARS coronavirus Urbani infected African green monkey Vero 76 cells; format: cell-based; conditions: chlorocebus sabaeus, Vero 76 cells infected with SARS coronavirus Urbani
# [6] = Antiviral activity against Influenza A virus (A/California/07/2009(H1N1)) infected in MDCK cells; format: functional, cell-based
# [7] = Selectivity index, ratio of toxicity against human Huh7ET cells assessed as reduction in beta-actin RNA levels at 20 uM to antiviral activity against HCV infected in human Huh7ET cells assessed as reduction in HCV RNA-derived luciferase activity at 20 uM by luciferase reporter gene assay; format: cell-based, Huh-7; conditions: read-out: Selectivity Index
# Procedure, shortened: (§1)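 HCV RNA replicon assay in Huh7 ET cells. Compounds were added in triplicate at a single concentration of 20 µM. Antiviral activity was read as HCV RNA-derived luciferase signal, expressed as % of control. Toxicity was read as β-actin RNA, % of control. SI = toxicity/antiviral activity. Interferon-α (2 IU/mL) was the positive control.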
# [8] = Selectivity index, ratio of CC50 for HPV11 infected PHK cells epithelial raft cultures by standard AACF screening assay to EC50 for HPV11 infected in PHK cells epithelial raft cultures by standard AACF screening assay
# [9] = Cytotoxicity against HPV11 infected PHK cells epithelial raft cultures by standard AACF screening assay; format: cell-based; conditions: human
# [10] = system: Hepatitis B virus; assay: Antiviral activity against HBV infected in human HepG2(2.2.15) cells; format: functional, organism-based
# Procedure, shortened: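 Primary anti-HBV screen in confluent 2.2.15 cells, run alongside a toxicity assay in the same cells. Compounds were supplied as DMSO solutions.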
# [11] = Cytotoxicity against Influenza A virus (A/Brisbane/10/2007(H3N2)) infected MDCK cells; format: cell-based, Canis lupus familiaris; conditions: dog
# [12] = Cytotoxicity against Influenza A virus (A/Viet Nam/1203/2004(H5N1)) infected MDCK cells; format: cell-based, Canis lupus familiaris; conditions: dog
# [13] = Antiviral activity against SARS coronavirus Urbani infected in African green monkey Vero 76 cells; format: functional, cell-based; conditions: Severe acute respiratory syndrome-related coronavirus
# [14] = Cytotoxicity against Influenza A virus (A/California/07/2009(H1N1)) infected MDCK cells; format: cell-based, Canis lupus familiaris; conditions: dog
# [15] = Selectivity index, ratio of CC50 for human rhinovirus 2 infected MDCK cells to EC50 for antiviral activity against human rhinovirus 2 infected in MDCK cells; format: toxicity, cell-based; conditions: dog, MDCK cells infected with human rhinovirus 2; read-out: Ratio CC50/EC50
# [16] = Selectivity index, ratio of CC50 for Influenza A virus (A/California/07/2009(H1N1)) infected MDCK cells to EC50 for antiviral activity against Influenza A virus H1N1 (A/California/07/2009(H1N1)) infected in MDCK cells; format: toxicity, cell-based; conditions: dog; read-out: Ratio CC50/EC50
# [17] = Cytotoxicity against human rhinovirus 2 infected MDCK cells; format: cell-based, Canis lupus familiaris; conditions: dog, MDCK cells infected with human rhinovirus 2
# [18] = system: Influenza B virus; assay: Antiviral activity against Influenza B virus (B/Florida/4/2006) in MDCK cells; format: functional, cell-based; conditions: B/Florida/4/2006, MDCK
# [19] = Cytotoxicity against Adenovirus Chicago 65089 infected human A549 cells; format: cell-based; conditions: A549 cells infected with Adenovirus Chicago 65089
# Procedure, shortened: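 Respiratory-virus panel screen on A-549 cells, with compounds supplied as DMSO solutions. CC50 is the cell inhibitory concentration at the 50% endpoint, in µM.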
# [20] = Cytotoxicity against HBV infected human HepG2(2.2.15) cells; format: cell-based; conditions: HBV infected HepG2(2.2.15) cells
# Procedure, shortened: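 Toxicity was measured on confluent 2.2.15 cells alongside the primary anti-HBV assay. CC50 is given in µM.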
# [21] = Cytotoxicity against Influenza B virus (B/Florida/4/2006) infected MDCK cells; format: cell-based, Canis lupus familiaris; conditions: dog
# [22] = Selectivity index, ratio of CC50 for Influenza B virus (B/Florida/4/2006) infected MDCK cells to EC50 for antiviral activity against Influenza B virus (B/Florida/4/2006) in MDCK cells; format: toxicity, cell-based; conditions: dog; read-out: Ratio CC50/EC50
# [23] = Selectivity index, ratio of CC50 for Influenza A virus (A/Brisbane/10/2007(H3N2)) infected MDCK cells to EC50 for antiviral activity against Influenza A virus (A/Brisbane/10/2007(H3N2)); format: toxicity, cell-based; conditions: dog; read-out: Ratio CC50/EC50
# [24] = Antiviral activity against Influenza A virus (A/Viet Nam/1203/2004(H5N1)) infected in MDCK cells; format: functional, cell-based
# [25] = system: unidentified adenovirus; assay: Antiviral activity against Adenovirus Chicago 65089 infected in human A549 cells; format: functional, organism-based; conditions: Chicago 65089, A549
# [26] = system: Hepatitis C virus; assay: Antiviral activity against HCV infected in human Huh7ET cells assessed as reduction in HCV RNA-derived luciferase activity at 20 uM by luciferase reporter gene assay; format: functional, Hepacivirus hominis; conditions: Huh-7; procedure, shortened: as §1
# [27] = Toxicity against human Huh7ET cells assessed as reduction in beta-actin RNA levels at 20 uM; format: cell-based, Huh-7; conditions: Huh7ET cells, values are per cent of control
# Procedure, shortened: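 HCV RNA replicon assay in Huh7 ET cells. Compounds were added in triplicate at a single concentration of 20 µM. Cytotoxicity was read as β-actin RNA as % of control, alongside HCV RNA-derived luciferase activity. Interferon-α (2 IU/mL) was the positive control.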
# [28] = system: human papillomavirus 11; assay: Antiviral activity against HPV11 infected in PHK cells epithelial raft cultures by standard AACF screening assay; format: functional, organism-based; conditions: human papillomavirus 11, PHK
# [29] = Selectivity index, ratio of CC50 for ARS coronavirus Urbani infected African green monkey Vero 76 cells to EC50 for antiviral activity against ARS coronavirus Urbani infected in African green monkey Vero 76 cells; format: toxicity, cell-based; conditions: Vero 76 cells infected with SARS coronavirus Urbani, read-out: Ratio CC50/EC50
SMILES,EC50 [3] [µM],selectivity ratio [4],CC50 [5] [µM],selectivity ratio at 20 µM [7],CC50 [9] [µM],EC50 [10] [µM],EC90 [10] [µM],CC50 [12] [µM],EC50 [13] [µM],CC50 [17] [µM],EC50 [18] [µM],CC50 [19] [µM],CC50 [20] [µM],CC50 [21] [µM],selectivity ratio [22],EC50 [24] [µM],EC50 [25] [µM],inhibition at 20 µM [26] [%],"response, % of control at 20 µM [27] [%]",EC50 [28] [µM],also measured
COC(=O)[C@H]1[C@@H](C(=O)OC)C2(C(=O)OC)CC[C@@H]3[C@](C)(CCC[C@@]3(C)C(=O)OC)[C@H]2C[C@H]1C(=O)C(C)C (stereo partly drawn),32,1,30,< 1,< 50,> 10,> 10,3.3,> 30,32,3.2,32,189,3.5,1.1,3.2,32,0.6,88.1,> 50,EC50 [1]: 32 µM; selectivity ratio [2]: 1; EC50 [6]: 32 µM; Ratio CC50/EC50 [8]: 30; CC50 [11]: 33 µM; CC50 [14]: 33 µM; selectivity ratio [15]: 1; selectivity ratio [16]: 1; selectivity ratio [23]: 1
COC(=O)[C@H](C)NC(=O)[C@]1(C)CCC[C@]2(C)[C@H]3C[C@H]4C(C(C)C)=C[C@]3(CC[C@H]21)[C@@H]1C(=O)CCC(=O)[C@@H]14,> 25,1.1,32,> 1,< 25,> 10,> 10,33,30,25,22,47,86,33,1.5,31,> 47,60.8,54,< 25,Ratio CC50/EC50 [8]: 20; selectivity ratio [29]: 1.1
COC(=O)[C@]1(C)CCC[C@]2(C)[C@H]3C[C@H]4C(C(C)C)=C[C@]3(CC[C@H]21)[C@H]1[C@@H]4[C@@H](OC(=O)CCC(=O)O)CC[C@@H]1OC(=O)CCC(=O)O,31,1,3.6,< 1,< 50,> 10,> 10,3.2,3.2,33,3.1,10,21,3.4,1.1,3.2,> 10,96.6,6.4,> 50,selectivity ratio [29]: 1.1; selectivity ratio [15]: 1.1
COC(=O)[C@]1(C)CCC[C@]2(C)[C@H]3CC4C(C(C)C)=C[C@]3(CC[C@H]21)[C@@H]1NC(=O)CC[C@H](O)[C@H]41,> 28,–,32,> 1,< 50,> 10,> 10,28,6.3,28,24,29,58,35,1.5,> 28,> 29,97.3,102,< 50,EC50 [1]: > 28 µM; EC50 [6]: 32 µM; CC50 [11]: 28 µM; selectivity ratio [29]: 5.1; CC50 [14]: 33 µM; selectivity ratio [16]: 1
